Where only a bound is given, the exact number is not on record here.

The first test concerns PPC-1. Description: Cytotoxicity against human PPC1 cells assessed as growth inhibition after 96 hrs by SRB assay. Format: functional, cell-based. The conditions noted are these: PPC-1, 96 h. Summed up:
(§1)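 Plated at 1000–5000 cells/well depending on growth rate and treated with graded compound concentrations for 96 h, three to five replicates. Cell number was measured by SRB: 10% TCA fixation, 0.4% SRB staining, absorbance at 540 nm. IC50 relative to untreated control came from a nonlinear regression fit.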
In the case of `COc1cc(C(=O)c2nc(-c3ccccc3)cn2C2CCCC2)cc(OC)c1OC`, the IC50 (commonly the concentration at which inhibition is half-maximal) amounted to 63 nM.

For the compound `COc1cc(C(=O)c2c[nH]c(-c3ccc(C(C)(C)C)cc3)n2)cc(OC)c1OC`, the IC50 came to 294 nM.

Turning to `COc1cc(C(=O)c2c[nH]c(-c3ccc(C(C)C)cc3)n2)cc(OC)c1OC`, the half-inhibitory concentration (IC50) was determined as 173 nM.

The next test deals with MDA-MB-435. Description: Cytotoxicity against human MDA-MB-435 cells assessed as growth inhibition after 48 hrs by SRB assay. The format is functional, cell-based. The conditions noted are these: MDA-MB-435, 48 h. For orientation: The SRB assay estimates cell density from bound dye.
As to `COc1cc(C(=O)c2nc(-c3ccccc3)cn2-c2cccs2)cc(OC)c1OC`, the half-maximal inhibitory concentration (IC50) worked out at 0.025 µM.

In the case of `COc1cc(C(=O)c2nc(-c3ccc(C)cc3)c[nH]2)cc(OC)c1OC`, the IC50 was determined as 0.027 µM.

In the case of `CCc1[nH]c(Cc2cc(OC)c(OC)c(OC)c2)nc1-c1ccccc1`, the IC50 is > 50 µM.

Consider `COc1cc(-c2c[nH]c(C(=O)c3ccc(N(C)C)cc3)n2)cc(OC)c1OC`, for which the IC50 is 29.2 µM.

Regarding `CN(C)c1ccc(C(=O)c2nc(-c3ccc(N(C)C)cc3)c[nH]2)cc1`, the IC50 is > 50 µM.

Take `COc1cc(C(=O)c2nc(-c3ccccc3)cn2C2CCCC2)cc(OC)c1OC`: the concentration for half-maximal inhibition (IC50) is 0.134 µM.

Consider `COc1cc(-c2c[nH]c(C(=O)c3ccc(O)cc3)n2)cc(OC)c1OC`, for which the half-maximal inhibitory concentration (IC50) was > 50 µM.

In the case of `O=C(c1ccc(O)cc1)c1nc(-c2ccc(O)cc2)c[nH]1`, the IC50 amounted to 48 µM.

Regarding `COc1cc(C(=O)c2c[nH]c(-c3ccc(C(C)(C)C)cc3)n2)cc(OC)c1OC`, the IC50 came out at 3.69 µM.

As for `COc1cc(Cc2nc(-c3ccccc3)c(-c3ccccc3)[nH]2)cc(OC)c1OC`, the half-inhibitory concentration (IC50) is > 50 µM.

As to `CCCc1[nH]c(Cc2cc(OC)c(OC)c(OC)c2)nc1-c1ccccc1`, the 50% inhibitory concentration (IC50) is 10.9 µM.

`COc1cc(C(=O)c2c[nH]c(-c3ccc(C(C)C)cc3)n2)cc(OC)c1OC`: the 50% inhibitory concentration (IC50) was determined as 0.312 µM.

System in the next test: not listed separately
Description: Cytotoxicity against human WM164 cells assessed as growth inhibition after 48 hrs by SRB assay. Format: functional, cell-based. The conditions noted are these: WM164, 48 h. Summed up:
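Melanoma cells from ATCC, grown in DMEM with 10% FBS at 37°C under 5% CO2. Seeded at 1000–5000 cells/well according to growth rate and exposed to a range of compound concentrations for 48 h, in three to five replicates. Cells were fixed with 10% TCA, stained with 0.4% SRB and read at 540 nm. IC50 (50% growth inhibition versus untreated control) was taken from nonlinear regression of % survival against concentration.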
As for `COc1cc(C(=O)c2nc(-c3ccccc3)cn2-c2cccs2)cc(OC)c1OC`, the IC50 is 0.008 µM.

With `COc1cc(C(=O)c2nc(-c3ccc(C)cc3)c[nH]2)cc(OC)c1OC`, the 50% inhibitory concentration (IC50) worked out at 0.014 µM.

As to `COc1cc(-c2c[nH]c(C(=O)c3ccc(N(C)C)cc3)n2)cc(OC)c1OC`, the IC50 came to 46.1 µM.

Consider `CN(C)c1ccc(C(=O)c2nc(-c3ccc(N(C)C)cc3)c[nH]2)cc1`, for which the 50% inhibitory concentration (IC50) is > 50 µM.

Consider `COc1cc(C(=O)c2nc(-c3ccccc3)cn2C2CCCC2)cc(OC)c1OC`, for which the IC50 is 0.056 µM.

As for `COc1cc(-c2c[nH]c(C(=O)c3ccc(O)cc3)n2)cc(OC)c1OC`, the half-maximal inhibitory concentration (IC50) was > 50 µM.

On to `O=C(c1ccc(O)cc1)c1nc(-c2ccc(O)cc2)c[nH]1`, for which the 50% inhibitory concentration (IC50) is 48.2 µM.

In the next test the test system is DU-145. The test is described as follows: Cytotoxicity against human DU145 cells assessed as growth inhibition after 96 hrs by SRB assay. The format is functional, cell-based. The conditions noted are these: Homo sapiens, DU-145, 96 h.
`COc1cc(C(=O)c2nc(-c3ccccc3)cn2C2CCCC2)cc(OC)c1OC`: the IC50 is 167 nM.

For `COc1cc(C(=O)c2c[nH]c(-c3ccc(C(C)(C)C)cc3)n2)cc(OC)c1OC`, the IC50 stood at 1700 nM.

Take `COc1cc(C(=O)c2c[nH]c(-c3ccc(C(C)C)cc3)n2)cc(OC)c1OC`: the IC50 came to 482 nM.

Still in this test, the particulars now being: du-145.
As to `COc1cc(C(=O)c2c[nH]c(-c3ccc(C)cc3)n2)cc(OC)c1OC`, the IC50 worked out at 11 nM.

For a further test, the system named is PC-3. The test is described as follows: Cytotoxicity against human PC3 cells assessed as growth inhibition after 96 hrs by SRB assay. Format: functional, cell-based. The conditions noted are these: PC-3, 96 h. The method in brief:
as §1
On to `COc1cc(C(=O)c2nc(-c3ccccc3)cn2C2CCCC2)cc(OC)c1OC`, for which the concentration for half-maximal inhibition (IC50) amounted to 56 nM.

Turning to `COc1cc(C(=O)c2c[nH]c(-c3ccc(C(C)(C)C)cc3)n2)cc(OC)c1OC`, the IC50 is 436 nM.

As to `COc1cc(C(=O)c2c[nH]c(-c3ccc(C(C)C)cc3)n2)cc(OC)c1OC`, the IC50 turned out to be 136 nM.

The next test has as its system A-375. The test is described as follows: Cytotoxicity against human A375 cells assessed as growth inhibition after 48 hrs by SRB assay. The format is functional, cell-based. As to conditions: A-375, 48 h. Summed up: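 Melanoma cells from ATCC, grown in DMEM with 10% FBS at 37°C under 5% CO2. Seeded at 1000–5000 cells/well according to growth rate and exposed to a range of compound concentrations for 48 h, in three to five replicates. Cells were fixed with 10% TCA, stained with 0.4% SRB and read at 540 nm.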
As to `COc1cc(Cc2nc(-c3ccccc3)c(C)[nH]2)cc(OC)c1OC`, the 50% inhibitory concentration (IC50) was > 50 µM.

As for `COc1cc(C(=O)c2nc(-c3ccccc3)cn2-c2cccs2)cc(OC)c1OC`, the IC50 turned out to be 0.02 µM.

For `COc1cc(C(=O)c2nc(-c3ccc(C)cc3)c[nH]2)cc(OC)c1OC`, the IC50 was 0.013 µM.

For the compound `COc1cc(-c2c[nH]c(C(=O)c3ccc(N(C)C)cc3)n2)cc(OC)c1OC`, the half-maximal inhibitory concentration (IC50) worked out at 47.9 µM.

As for `CN(C)c1ccc(C(=O)c2nc(-c3ccc(N(C)C)cc3)c[nH]2)cc1`, the concentration for half-maximal inhibition (IC50) is > 50 µM.

On to `COc1cc(C(=O)c2nc(-c3ccccc3)cn2C2CCCC2)cc(OC)c1OC`, for which the half-maximal inhibitory concentration (IC50) came to 0.135 µM.

For `COc1cc(-c2c[nH]c(C(=O)c3ccc(O)cc3)n2)cc(OC)c1OC`, the IC50 was > 50 µM.

In the case of `O=C(c1ccc(O)cc1)c1nc(-c2ccc(O)cc2)c[nH]1`, the half-inhibitory concentration (IC50) was determined as 38.8 µM.

As to `COc1cc(Cc2nc(-c3ccccc3)c[nH]2)cc(OC)c1OC`, the IC50 came out at 10.2 µM.

For a further test, the system named is LNCaP. Description: Cytotoxicity against human LNCAP cells assessed as growth inhibition after 96 hrs by SRB assay. Format: functional, cell-based.
Details: not given
The method in brief:
as §1
`COc1cc(C(=O)c2nc(-c3ccc(C)cc3)c[nH]2)cc(OC)c1OC`: the IC50 was 13 nM.

Consider `COc1cc(C(=O)c2nc(-c3ccccc3)cn2C2CCCC2)cc(OC)c1OC`, for which the half-maximal inhibitory concentration (IC50) worked out at 51 nM.

With `COc1cc(C(=O)c2c[nH]c(-c3ccc(C(C)(C)C)cc3)n2)cc(OC)c1OC`, the IC50 is 423 nM.

As to `COc1cc(C(=O)c2c[nH]c(-c3ccc(C(C)C)cc3)n2)cc(OC)c1OC`, the IC50 came out at 171 nM.

System in a further test: not listed separately
The test is described as follows: Cytotoxicity against human MDA-MB-435/LCC6MDR1 cells assessed as growth inhibition after 48 hrs by SRB assay. Format: functional, cell-based, MDA-MB-435/LCC6 MDR1. As to conditions: Homo sapiens, MDA-MB-435/LCC6 MDR1, 48 h.
For the compound `COc1cc(C(=O)c2nc(-c3ccccc3)cn2-c2cccs2)cc(OC)c1OC`, the concentration for half-maximal inhibition (IC50) came to 0.027 µM.

`COc1cc(C(=O)c2nc(-c3ccc(C)cc3)c[nH]2)cc(OC)c1OC`: the IC50 worked out at 0.021 µM.

Regarding `CCc1[nH]c(Cc2cc(OC)c(OC)c(OC)c2)nc1-c1ccccc1`, the IC50 is > 50 µM.

In the case of `COc1cc(-c2c[nH]c(C(=O)c3ccc(N(C)C)cc3)n2)cc(OC)c1OC`, the concentration for half-maximal inhibition (IC50) was found to be 40.6 µM.

Consider `CN(C)c1ccc(C(=O)c2nc(-c3ccc(N(C)C)cc3)c[nH]2)cc1`, for which the IC50 is > 50 µM.

As to `COc1cc(C(=O)c2nc(-c3ccccc3)cn2C2CCCC2)cc(OC)c1OC`, the IC50 amounted to 0.161 µM.

For the compound `COc1cc(-c2c[nH]c(C(=O)c3ccc(O)cc3)n2)cc(OC)c1OC`, the IC50 is > 50 µM.

For `O=C(c1ccc(O)cc1)c1nc(-c2ccc(O)cc2)c[nH]1`, the IC50 was 21.4 µM.

With `COc1cc(C(=O)c2c[nH]c(-c3ccc(C(C)(C)C)cc3)n2)cc(OC)c1OC`, the IC50 came out at 3.07 µM.

In the case of `COc1cc(Cc2nc(-c3ccccc3)c(-c3ccccc3)[nH]2)cc(OC)c1OC`, the concentration for half-maximal inhibition (IC50) is > 50 µM.

For the compound `CCCc1[nH]c(Cc2cc(OC)c(OC)c(OC)c2)nc1-c1ccccc1`, the IC50 turned out to be 15.9 µM.

On to `COc1cc(C(=O)c2c[nH]c(-c3ccc(C(C)C)cc3)n2)cc(OC)c1OC`, for which the IC50 was found to be 0.25 µM.

The same test, now with this note: mda-mb-435/lcc6 mdr1.
`COc1cc(C(=O)c2c[nH]c(-c3ccc(C)cc3)n2)cc(OC)c1OC`: the concentration for half-maximal inhibition (IC50) was 0.011 µM.

Values taken from ChEMBL document CHEMBL2321845, “Discovery of 4-Aryl-2-benzoyl-imidazoles as tubulin polymerization inhibitor with potent antiproliferative properties” (J Med Chem, 2013).
